SMILES strings stand for the structures.

A short description of this data set: Toxicity liver stage against HepG2, at 10uM. The conditions noted are these: human, HepG2-A16-CD81EGFP cells; read-out: INHIBITION
In kind it is cell-based. Also noted: test concentration 10 uM, cell line HepG2-A16-CD81EGFP. The essentials: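 Uninfected HepG2-A16-CD81EGFP cells, 3 × 10^3 per well, 1536-well, plated on prespotted compound at 10 μM final, parasite-free screening media added to match infected plates; puromycin 10 μM positive, DMSO 0.5% negative; run in parallel with 48 h PbLuc assay at 37 °C, 5% CO2; viability by CellTiter-Glo luminescence, normalized to controls.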
For `Fc1ccc(CN2CCO[C@H]3[C@H](Oc4ccccn4)CC[C@@H]32)cc1`, the cytotoxicity at 10 µM amounted to 6.44%.

`CC(C)(CNC(=O)CCCOc1cccc(F)c1)C(N)=O`: the cytotoxicity at 10 µM was -6.54%.

`CCC(=O)c1ccc(OCC(=O)NC(C)c2nnc(C)[nH]2)cc1` (stereo not given): the cytotoxicity at 10 µM was found to be 5.37%.

`CCNC(=O)[C@@H]1C[C@@H](NC(=O)c2cc(C)on2)CN1Cc1ccccn1`: the cytotoxicity at 10 µM was -6.78%.

On to `CSC(C)CC(=O)N1CCC(n2ccnn2)CC1` (stereo not given), for which the cytotoxicity at 10 µM is -47.9%.

Regarding `Cc1cccc(CNC2CCCc3c2cnn3Cc2ccccc2)c1` (stereo not given), the cytotoxicity at 10 µM is -16.6%.

As to `Cc1ccc(NC2CCN(C(=O)CCCc3ccccn3)CC2)cc1`, the cytotoxicity at 10 µM stood at 13.3%.

In the case of `Cc1ccnc(SCC(=O)Nc2csc3nc(=O)c(C)nn23)n1`, the cytotoxicity at 10 µM was 12.2%.

Consider `CN1Cc2cc(F)ccc2N(CC(C)(C)O)CCC1=O`, for which the cytotoxicity at 10 µM was -2.02%.

`CCN(CCn1cccn1)Cc1nc(-c2cccc(C)c2)oc1C`: the cytotoxicity at 10 µM is 0.0489%.

`Cc1oc(C(C)C)cc1C(=O)N1CCN(c2cnn(C)c(=O)c2)CC1`: the cytotoxicity at 10 µM came out at 1.27%.

For `Cc1ccccc1CNC(=O)N1C[C@@H]2C[C@H](C(=O)N(C)C)[C@H](C1)O2`, the cytotoxicity at 10 µM was 5.44%.

As for `CC[C@H](C)[C@H](N)C(=O)N1CC(=O)c2sc(Nc3ccc(F)cc3)nc2C1`, the cytotoxicity at 10 µM is -1.44%.

As to `Cn1cc(CN2CCCC23CCN(C(=O)c2cccs2)CC3)cn1`, the cytotoxicity at 10 µM stood at 2.17%.

In the case of `CC(C)(C)CCCC(=O)Nc1ccnn1C1CCS(=O)(=O)C1` (stereo not given), the cytotoxicity at 10 µM is -9.92%.

In the case of `OCC1CCC2(CC1)CN(Cc1ccsc1)Cc1ccccc1O2` (stereo not given), the cytotoxicity at 10 µM is -3.78%.

On to `Cc1noc(C)c1CN1C(=O)[C@@H]2CC[C@H]1CN(Cc1nccs1)C2`, for which the cytotoxicity at 10 µM was -0.626%.

As for `Cc1ccc(NC2CCN(C(=O)c3cccc(F)c3F)CC2)nn1`, the cytotoxicity at 10 µM was -4.4%.

For `CC(C)NC(=O)N1CCN(C(=O)C2CCOCC2)CC2(CNC(=O)C2)C1` (stereo not given), the cytotoxicity at 10 µM worked out at 0.748%.

`COc1ccc(F)cc1S(=O)(=O)N1CCC(Oc2ccc(Cl)cn2)CC1`: the cytotoxicity at 10 µM turned out to be 8.05%.

For the compound `O=C(Cc1ccsc1)N1CCC(c2n[nH]c3nccnc23)CC1`, the cytotoxicity at 10 µM was -10.6%.

In the case of `OC1CCN(Cc2ccnc(-c3cccnc3)n2)CC1`, the cytotoxicity at 10 µM is -20.7%.

Take `O=C(c1cccnc1)N1CCCC1c1cc[nH]n1` (stereo not given): the cytotoxicity at 10 µM was -26.5%.

Take `Cn1cnc2c1C(COCC1CC1)CN(C(=O)Cc1ccsc1)C2` (stereo not given): the cytotoxicity at 10 µM is -2.67%.

As to `Clc1ccc(C2(CNC3=NCCN3)CCCC2)cc1`, the cytotoxicity at 10 µM was found to be 14.4%.

Turning to `CN(C)CCN1CCO[C@@H]2CCN(C(=O)c3cccn3C)CC[C@H]21`, the cytotoxicity at 10 µM came out at 7.17%.

`COc1cc(C(=O)N2C[C@@H]3CC[C@H]2CN(Cc2cscn2)C3)ccn1`: the cytotoxicity at 10 µM came to 3.2%.

Turning to `Cc1cc(C)n(CC2CCCN2C(=O)c2ccc3ccccc3n2)n1` (stereo not given), the cytotoxicity at 10 µM is -2.53%.

Turning to `Cc1cc(NC2CCCN(Cc3ccc(F)cc3)C2)n2nc(C)cc2n1` (stereo not given), the cytotoxicity at 10 µM came to 0.0152%.

With `COCCN1CCOCC12CCN(C(=O)c1cccnc1)CC2`, the cytotoxicity at 10 µM is -73.1%.

With `Cc1ccc(C(=O)NCc2cccnc2-n2cncn2)cc1S(C)(=O)=O`, the cytotoxicity at 10 µM is 4.5%.

Consider `Cc1noc(C)c1CN(C)C(=O)C1CCCN1S(N)(=O)=O` (stereo not given), for which the cytotoxicity at 10 µM worked out at 7.89%.

Consider `CC(C)N1C[C@@H](CO)[C@H](c2ccccc2)S1(=O)=O`, for which the cytotoxicity at 10 µM was -1.94%.

As for `N#Cc1cccnc1N1CCCC(CO)(Cc2cccc(Cl)c2)C1` (stereo not given), the cytotoxicity at 10 µM turned out to be 6.29%.

On to `CN(Cc1ccco1)[C@@H]1CN(Cc2cccnc2)C[C@@H]2CCCO[C@@H]21`, for which the cytotoxicity at 10 µM stood at 8.49%.

In the case of `Cc1nc(NC2CCCC2)cc(C2CCN2C(=O)c2cnn(C)c2)n1` (stereo not given), the cytotoxicity at 10 µM was 8.89%.

Turning to `COc1ccc(COCC(O)CNC(=O)c2cccnc2)cc1` (stereo not given), the cytotoxicity at 10 µM was found to be 7.94%.

In the case of `Cc1ccc(CN(C)Cc2nc3c(cnn3C)c(=O)[nH]2)c(C)c1`, the cytotoxicity at 10 µM was found to be 0.403%.

As to `O=C(CNC(=O)Nc1c(F)cc(F)cc1-c1ccccc1)NC1CC1`, the cytotoxicity at 10 µM is -13.5%.

Take `O=C(c1ccc[nH]1)N1CCc2cc(S(=O)(=O)N3CCOCC3)ccc2C1`: the cytotoxicity at 10 µM is -3.44%.

Regarding `Cc1oncc1C(=O)N1CC[C@H]2CO[C@H](CN3CCCC3)[C@H]2C1`, the cytotoxicity at 10 µM worked out at 10.8%.

For the compound `Cc1n[nH]c(C2CN(CC(=O)NCc3cccs3)CCO2)n1` (stereo not given), the cytotoxicity at 10 µM is -4.13%.

As to `CCc1cc(CNC(=O)N(C2CC2)C(C)c2ccco2)[nH]n1` (stereo not given), the cytotoxicity at 10 µM stood at 4.18%.

For the compound `Cc1ccc(N2CCN(C(=O)COc3ncccn3)CC2)nn1`, the cytotoxicity at 10 µM is -0.233%.

Regarding `CC(C)Cc1noc(C2CCCN(C(=O)CCc3cnn(C)c3)C2)n1` (stereo not given), the cytotoxicity at 10 µM was determined as 0.297%.

`CN(C(=O)COC1CCCCC1)C1CCN(CC2CCOC2)CC1` (stereo not given): the cytotoxicity at 10 µM was found to be 0.33%.

On to `CO[C@@H]1CC[C@H]2[C@H]1OCCN2CCOCc1ccccc1`, for which the cytotoxicity at 10 µM is -114%.

Turning to `CC(=O)Nc1ccc(-c2ccccc2CCN)cc1`, the cytotoxicity at 10 µM was 3.61%.

As to `Cc1ccc(O)c(CNc2cccc(CN3CCN(C)CC3)c2)n1`, the cytotoxicity at 10 µM was -2%.

For `CCC(C)(NCC(N)=O)c1nccs1` (stereo not given), the cytotoxicity at 10 µM is 7.3%.

As for `CCSc1ccc(NC(=O)NC(C)c2c(C)noc2C)cn1` (stereo not given), the cytotoxicity at 10 µM was -3.69%.

For the compound `O=C(C1CCC1)N1CCCC(c2ccnc(Nc3cnccn3)n2)C1` (stereo not given), the cytotoxicity at 10 µM was -22.7%.

Consider `Cc1ccc(S(=O)(=O)N2CC[C@H]3CO[C@H](CN(C)C)[C@H]3C2)cc1`, for which the cytotoxicity at 10 µM was -98.3%.

For the compound `CCc1nnsc1C(=O)N1CCOC(c2nc(C)n[nH]2)C1` (stereo not given), the cytotoxicity at 10 µM was -6.45%.

As to `Cc1cnn(CC2CCCCN2C(=O)Cc2c(C)nn(C)c2C)c1` (stereo not given), the cytotoxicity at 10 µM was -13%.

For `CCOC(=O)c1sc2ccsc2c1CNS(C)(=O)=O`, the cytotoxicity at 10 µM is -12%.

Take `O=C(CCS(=O)(=O)C1CCCC1)N1CCC(O)(C(F)(F)F)C1` (stereo not given): the cytotoxicity at 10 µM is 18.9%.

For the compound `Cc1ccc(-c2nc(CN3CCC(N4CCNC4=O)CC3)co2)cc1`, the cytotoxicity at 10 µM was -7.73%.

For `CCNC(=O)N1CCC2(C1)c1ccccc1S(=O)(=O)N2CCC(C)C` (stereo not given), the cytotoxicity at 10 µM is -8.25%.

`CCCn1ncc(CN2CCCC(C(=O)c3ccc(Cl)cc3C)C2)c1C` (stereo not given): the cytotoxicity at 10 µM is -6.35%.

Turning to `CNc1cc2c(nn1)CCN(C(=O)c1cc(C)no1)C2`, the cytotoxicity at 10 µM is -15.8%.

Regarding `Cc1cc(C)n(CCNC(=O)c2ncc[nH]2)c(=O)n1`, the cytotoxicity at 10 µM was 2.84%.

With `COc1ccc(C(=O)N(Cc2cnn(C)c2)C(C)C)cc1Br`, the cytotoxicity at 10 µM is -9.02%.

`CCNC(=O)CNS(=O)(=O)Cc1cc(-c2ccccc2)no1`: the cytotoxicity at 10 µM was -6.71%.

Turning to `COCC(=O)N1CCC2(CCN(Cc3ccc(C)cc3)CC2)CC1`, the cytotoxicity at 10 µM came out at 6.68%.

With `CCn1ncc2c1C(COC)CN(Cc1cccnc1)C2` (stereo not given), the cytotoxicity at 10 µM came to 0.588%.

With `COc1cccc(OC2CN(C(=O)Cn3nc4ccccc4n3)C2)c1`, the cytotoxicity at 10 µM is -6.98%.

With `Cc1ccc(Sc2nccn(C)c2=O)cc1`, the cytotoxicity at 10 µM stood at 4.8%.

On to `CN(C)S(=O)(=O)N1C[C@@H](Oc2ccccn2)[C@H]2OCCC[C@H]21`, for which the cytotoxicity at 10 µM was determined as 1.16%.

Regarding `CCCOCCN1CCc2[nH]c(-c3ccccc3)nc2C1`, the cytotoxicity at 10 µM was -124%.

These data come from ChEMBL document CHEMBL4513216, “Probing the Open Global Health Chemical Diversity Library for Multistage-Active Starting Points for Next-Generation Antimalarials” (ACS Infect Dis, 2020).
